The values below come from article PMC3326416 (Journal of the American Chemical Society, 2012).

Where “and” joins values, the source holds several entries; their conditions need not be identical. Identical values can stand only once. Entries after “also recorded” stand apart in the source; their conditions may differ. Where only a bound is given, the exact number is not on record here.

Assay [1] concerns the target T1, PME-1 (Mus musculus, UniProt Q8BVQ5).
T1 sequence (Q8BVQ5 1-386): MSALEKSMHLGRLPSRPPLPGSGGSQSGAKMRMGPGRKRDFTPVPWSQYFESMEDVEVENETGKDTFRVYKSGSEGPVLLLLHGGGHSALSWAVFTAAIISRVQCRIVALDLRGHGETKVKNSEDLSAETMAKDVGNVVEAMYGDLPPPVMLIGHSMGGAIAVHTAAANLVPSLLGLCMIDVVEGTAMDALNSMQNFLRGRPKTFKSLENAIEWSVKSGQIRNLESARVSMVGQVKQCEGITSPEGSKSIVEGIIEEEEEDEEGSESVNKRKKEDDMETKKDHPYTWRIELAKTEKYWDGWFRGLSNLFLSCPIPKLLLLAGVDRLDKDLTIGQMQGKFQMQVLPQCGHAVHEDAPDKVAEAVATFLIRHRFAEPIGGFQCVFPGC
The experiment in a line: ABPP-SILAC in Neuro-2A cells, PME-1. The format is cell-based. The note with it: 100 nM, 2 h. The method, boiled down:
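Neuro-2A cells were grown in isotopically light or heavy amino acids: light cells got DMSO, heavy cells got test compound at 100 nM for 2 h. Proteomes were labelled with FP-biotin, mixed 1:1, avidin-enriched and analysed by LC/LC-MS/MS on an LTQ-Velos Orbitrap. Activity is the heavy:light MS1 ion ratio of tryptic peptides, reported as mean ± SEM over all peptides quantified per hydrolase.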

In assay [2] the test system is PME-1. As to conditions: acylation of active-site serine nucleophile; cited from earlier work.
Assay [3] concerns the target T2, ABHD10 (Mus musculus, UniProt Q6PE15).
T2 sequence (Q6PE15 44-297): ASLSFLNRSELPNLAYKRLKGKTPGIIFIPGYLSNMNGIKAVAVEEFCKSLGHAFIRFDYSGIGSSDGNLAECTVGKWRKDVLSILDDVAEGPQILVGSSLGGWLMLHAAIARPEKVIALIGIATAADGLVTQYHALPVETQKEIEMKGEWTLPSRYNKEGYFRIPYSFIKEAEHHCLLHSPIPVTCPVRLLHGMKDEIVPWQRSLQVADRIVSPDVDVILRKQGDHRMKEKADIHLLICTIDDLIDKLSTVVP
Kind of assay: Gel-based ABPP in situ in Neuro2A cells, ABHD10. The note with it: single treatment, 250 nM. The format is cell-based. The method, boiled down: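 Neuro-2A cells received a single in situ treatment with test compound at 250 nM. ABHD10 activity was then followed by gel-based ABPP of cell proteomes over a period of up to 6 h after treatment.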

The test system of assay [4] is serine hydrolases. Kind of assay: Gel-based ABPP in situ in Neuro2A cells, off-target serine hydrolases. The format is cell-based, mouse. The method, boiled down: (§1)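 Intact Neuro-2A cells were treated with test compound at 10–0.001 µM for 2 h. Membrane and soluble proteomes were then analysed by gel-based competitive ABPP, and IC50 was derived from the gel signal. Data are mean ± SEM, n = 3/group.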

For assay [5], the target named is T2, ABHD10. Kind of assay: ABPP-SILAC in Neuro-2A cells, ABHD10. The format is cell-based.
Assay [6] has as its target T1, PME-1. The experiment in a line: Gel-based ABPP in situ in Neuro2A cells, PME-1. The note with it: up to 10 µM, 2 h. The format is cell-based. The gist of the method:
as §1

For assay [7], the target named is T2, ABHD10. Kind of assay: Competitive ABPP of Neuro2A proteomes. The format is biochemical.
The target of assay [8] is T2, ABHD10. The experiment in a line: ABPP-SILAC in BW5147-derived mouse T-cell hybridoma cells, ABHD10. The format is cell-based. The gist of the method:
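ABPP-SILAC in a second line, BW5147-derived mouse T-cell hybridoma cells. Cells were cultured in light or heavy amino acids and treated with DMSO or test compound. Proteomes were FP-biotin-labelled, combined 1:1, avidin-enriched and analysed by LC/LC-MS/MS. Serine hydrolase activity was quantified from heavy:light MS1 ratios of tryptic peptides.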

`COC(=O)N1C(=O)[C@](c2ccccc2)(C2CCCC2)N1C(=O)OC` [ABL127]: in assay [1], the “disruption of PME-1 activity (ABPP-SILAC)” value was “complete and selective disruption; also recorded: selective inhibition”. Moreover, the “inhibition of PME-1 in cells and mice” value in assay [2] is given as “irreversibly inhibit”.

Consider `CCC1(c2ccc(C)cc2)C(=O)N(C(=O)OC(C)C)N1C(=O)OC(C)C` (centres unmarked) [ABL303], for which the “time complete inhibition of ABHD10 was maintained” value in assay [3] is on record as “at least 6 h”. Further, in assay [4], the “concentration at which off-targets are detected” value was at least 1 µM. Further, the “inhibition of ABHD10 (ABPP-SILAC), in words” value in assay [5] (100 nM, 2 h) was “selective inhibition”. Further, the “loss in ABHD10 activity” value in assay [5] (100 nM, 2 h, ABPP-SILAC, ~40 serine hydrolase activities detected) is on record as above 95%. In assay [5] (250 nM), the “inhibition of ABHD10 at higher concentration” value was “complete and selective inhibition”. Moreover, the “inhibition of PME-1 in situ” value in assay [6] is reported as “no significant inhibition”. Moreover, the “selectivity for ABHD10 over ABHD6, PREP, PME-1, and other serine hydrolases” value in assay [7] is “at least 40 fold”. For the same compound, in assay [7] (read-out: IC50 ABHD10, in vitro), the IC50 (commonly the concentration that gives 50% inhibition) is ~30 nM and 30 nM. Besides, in assay [8], the “inhibition of ABHD10 in second cell line” value was “complete and selective inhibition”.
